Data as given in ChEMBL document CHEMBL1137451, “Synthesis and evaluation of antifungal properties of a series of the novel 2-amino-5-oxo-4-phenyl-5,6,7,8-tetrahydroquinoline-3-carbonitrile and its analogues” (Bioorg Med Chem, 2007).
In brackets after ≈: the same amount, converted by molar mass. Activity calls are given as the source filed them. No cut-off for these calls is given here.

Tests used:
Fusarium oxysporum [1] = test: Antifungal activity against Fusarium oxysporum 2 at 60 ug/disc after 24 hrs by disc diffusion method; format: functional; details: read-out: IZ
In short: (§1)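 Yeast suspensions (C. albicans strains 1, 2) and mycelial suspensions (F. oxysporum strains 1, 2; Mucor sp.) spread on YPG (0.3% yeast extract, 0.5% peptone, 1% glucose) or PDA agar. Compound applied on filter-paper discs at the stated amount; 28 °C, 24 h. Read-out is inhibition zone diameter. Controls: 50% v/v DMSO vehicle, cycloheximide, amphotericin B.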

Candida albicans [2] = test: Antifungal activity against Candida albicans 2 at 40 ug/disc after 24 hrs by disc diffusion method; format: functional; details: read-out: IZ; in short: as §1
Candida albicans [3] = test: Antifungal activity against Candida albicans 1 after 24 hrs by disc diffusion method; format: functional
In short: (§2)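 Disc diffusion on Candida albicans strains 1 and 2 (yeast suspension), Fusarium oxysporum strains 1 and 2 and Mucor sp. (mycelial suspension), spread on YPG or PDA agar. Compound at graded amounts per filter-paper disc, 28 °C for 24 h. MIC taken as the lowest amount giving a 2 mm inhibition zone. Controls: 50% v/v DMSO vehicle, cycloheximide, amphotericin B.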

Mucor [4] = test: Antifungal activity against Mucor at 40 ug/disc after 24 hrs by disc diffusion method; format: functional; details: for zone of inhibition at 40 µg/disc: read-out: IZ; in short: as §1
Candida albicans [5] = test: Antifungal activity against Candida albicans 2 after 24 hrs by disc diffusion method; format: functional; in short: as §2
Candida albicans [6] = test: Antifungal activity against Candida albicans 1 at 100 ug/disc after 24 hrs by disc diffusion method; format: functional; details: read-out: IZ; in short: as §1
Fusarium oxysporum [7] = test: Antifungal activity against Fusarium oxysporum 2 at 100 ug/disc after 24 hrs by disc diffusion method; format: functional; details: read-out: IZ; in short: as §1
Fusarium oxysporum [8] = test: Antifungal activity against Fusarium oxysporum 1 after 24 hrs by disc diffusion method; format: functional; in short: as §2
Mucor [9] = test: Antifungal activity against Mucor at 100 ug/disc after 24 hrs by disc diffusion method; format: functional; details: read-out: IZ; in short: as §1
MCF7 [10] = test: Antiproliferative activity against human MCF7 cells assessed as cell viability by MTT assay; format: functional, cell-based
In short: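 MCF-7 cells in MEM with 10% FBS, 37 °C, 5% CO2, seeded 10,000/well, adhered 24 h. Treated 48 h at 0, 1, 10, 100, 1000 or 2000 µg/ml (DMSO stock diluted in medium), then 24 h recovery. MTT 4 h, 2-propanol solubilisation, A570 against 630 nm. DMSO carrier set as 100% growth; IC50 taken from the dose curve; triplicates.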

Mucor [11] = test: Antifungal activity against Mucor at 60 ug/disc after 24 hrs by disc diffusion method; format: functional; details: read-out: IZ; in short: as §1
Candida albicans [12] = test: Antifungal activity against Candida albicans 2 at 60 ug/disc after 24 hrs by disc diffusion method; format: functional; details: read-out: IZ; in short: as §1
Hep 3B2 [13] = test: Antiproliferative activity against human Hep3B cells upto 400 ug/mL assessed as cell viability by MTT assay; format: functional, cell-based
In short: (§3)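 Hep3B or MCF-7 cells in MEM with 10% heat-inactivated FBS at 37 °C, 5% CO2, seeded 10,000/well and left to adhere 24 h. Exposed 48 h to compound diluted from 4 mg/ml DMSO stock, then 24 h in fresh medium. MTT (1 mg/ml, 4 h), formazan dissolved in 2-propanol, read at 570 nm (630 nm reference). DMSO-only wells set as 100% growth; triplicates.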

Fusarium oxysporum [14] = test: Antifungal activity against Fusarium oxysporum 1 at 40 ug/disc after 24 hrs by disc diffusion method; format: functional; details: for zone of inhibition at 40 µg/disc: read-out: IZ; in short: as §1
Fusarium oxysporum [15] = test: Antifungal activity against Fusarium oxysporum 2 at 40 ug/disc after 24 hrs by disc diffusion method; format: functional; details: for zone of inhibition at 40 µg/disc: read-out: IZ; in short: as §1
Candida albicans [16] = test: Antifungal activity against Candida albicans 1 at 40 ug/disc after 24 hrs by disc diffusion method; format: functional; details: read-out: IZ; in short: as §1
Fusarium oxysporum [17] = test: Antifungal activity against Fusarium oxysporum 2 after 24 hrs by disc diffusion method; format: functional; in short: as §2
Fusarium oxysporum [18] = test: Antifungal activity against Fusarium oxysporum 1 at 60 ug/disc after 24 hrs by disc diffusion method; format: functional; details: read-out: IZ; in short: as §1
Mucor [19] = test: Antifungal activity against Mucor at after 24 hrs by disc diffusion method; format: functional; in short: as §2
Hep 3B2 [20] = test: Antiproliferative activity against human Hep3B cells at 1 mg/mL assessed as cell viability by MTT assay; format: functional, cell-based; in short: as §3
Fusarium oxysporum [21] = test: Antifungal activity against Fusarium oxysporum 1 at 100 ug/disc after 24 hrs by disc diffusion method; format: functional; details: read-out: IZ; in short: as §1
Candida albicans [22] = test: Antifungal activity against Candida albicans 2 at 100 ug/disc after 24 hrs by disc diffusion method; format: functional; details: read-out: IZ; in short: as §1
Candida albicans [23] = test: Antifungal activity against Candida albicans 1 at 60 ug/disc after 24 hrs by disc diffusion method; format: functional; details: read-out: IZ; in short: as §1
MCF7 [24] = test: Antiproliferative activity against human MCF7 cells at 1 mg/mL assessed as cell viability by MTT assay; format: functional, cell-based; in short: as §3
Benjaminiella poitrasii [25] = test: Inhibition of Benjaminiella poitrasii chitin synthase at 4 ug/mL
In short: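 Chitin synthase from Benjaminiella poitrasii measured with and without compound at 4 µg/ml, using a non-radioactive chitin synthase assay. Nikkomycin Z used as reference.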

Benjaminiella poitrasii [26] = test: Inhibition of yeast hypha transition at 4 ug/mL after 4 hrs
Benjaminiella poitrasii [27] = test: Inhibition of yeast hypha transition at 20 ug/mL after 4 hrs

SMILES | zone of inhibition at 60 µg/disc (Fusarium oxysporum [1]) | zone of inhibition at 40 µg/disc (Candida albicans [2]) | MIC (Candida albicans [3]) | MIC (Candida albicans [5]) | zone of inhibition at 100 µg/disc (Candida albicans [6]) | zone of inhibition at 100 µg/disc (Fusarium oxysporum [7]) | MIC (Fusarium oxysporum [8]) | zone of inhibition at 100 µg/disc (Mucor [9]) | IC50 (MCF7 [10]) | zone of inhibition at 60 µg/disc (Mucor [11]) | zone of inhibition at 60 µg/disc (Candida albicans [12]) | Activity (Hep 3B2 [13]) | zone of inhibition at 40 µg/disc (Candida albicans [16]) | MIC (Fusarium oxysporum [17]) | zone of inhibition at 60 µg/disc (Fusarium oxysporum [18]) | MIC (Mucor [19]) | zone of inhibition at 100 µg/disc (Fusarium oxysporum [21]) | zone of inhibition at 100 µg/disc (Candida albicans [22]) | zone of inhibition at 60 µg/disc (Candida albicans [23]) | inhibition (Benjaminiella poitrasii [25]) | further results
C[C@@H]1[C@H](O)[C@@H](C)/C=C/C=C/C=C/C=C/C=C/C=C/C=C/[C@H](O[C@@H]2O[C@H](C)[C@@H](O)[C@H](N)[C@@H]2O)C[C@@H]2O[C@](O)(C[C@@H](O)C[C@@H](O)[C@H](O)CC[C@@H](O)C[C@@H](O)CC(=O)O[C@H]1C)C[C@H](O)[C@H]2C(=O)O [AMPHOTERICIN B] | 6 mm | 4 mm | 40 µg/disc | 40 µg/disc | 12 mm | 9 mm | 40 µg/disc | 10 mm | 60 µg/mL (≈ 64.9 µM) | 7 mm | 7 mm | Non-toxic | 4 mm | 40 µg/disc | 6 mm | 40 µg/disc | 9 mm | 12 mm | 7 mm | – | zone of inhibition at 40 µg/disc (Mucor [4]): 5 mm; zone of inhibition at 40 µg/disc (Fusarium oxysporum [14]): 2 mm; zone of inhibition at 40 µg/disc (Fusarium oxysporum [15]): 3 mm; Activity (Hep 3B2 [20]): Toxic; Activity (MCF7 [24]): Toxic
C[C@@H]([C@H](N)C(=O)N[C@H](C(=O)O)[C@H]1O[C@@H](n2ccc(=O)[nH]c2=O)[C@H](O)[C@@H]1O)[C@H](O)c1ccc(O)cn1 [NIKKOMYCIN] | – | – | – | – | – | – | – | – | – | – | – | – | – | – | – | – | – | – | – | > 90% | inhibition at 4 µg/mL (Benjaminiella poitrasii [26]): > 90%
N#Cc1c(N)nc2c(c1-c1cccc([N+](=O)[O-])c1)C(=O)CCC2 | 4 mm | 3 mm | 40 µg/disc | 40 µg/disc | 7 mm | 7 mm | 20 µg/disc | 15 mm | 293 µg/mL (≈ 952 µM) | 9 mm | 4 mm | Non-toxic | 3 mm | 20 µg/disc | 4 mm | 60 µg/disc | 7 mm | 7 mm | 4 mm | 81% | Activity (Mucor [4]): inactive; zone of inhibition at 40 µg/disc (Fusarium oxysporum [14]): 3 mm; zone of inhibition at 40 µg/disc (Fusarium oxysporum [15]): 3 mm; inhibition at 20 µg/mL (Benjaminiella poitrasii [27]): 85%; Activity (Hep 3B2 [20]): Toxic; Activity (MCF7 [24]): Toxic
CC(=O)Nc1nc2c(c(-c3cccc(N4C(=O)C=CC4=O)c3)c1C#N)C(=O)CCC2 | 2 mm | 2 mm | 40 µg/disc | 40 µg/disc | 7 mm | 6 mm | 40 µg/disc | 11 mm | 50 µg/mL (≈ 125 µM) | 9 mm | 2 mm | Non-toxic | 2 mm | 40 µg/disc | 2 mm | 40 µg/disc | 6 mm | 7 mm | 2 mm | 91% | zone of inhibition at 40 µg/disc (Mucor [4]): 8 mm; zone of inhibition at 40 µg/disc (Fusarium oxysporum [14]): 2 mm; zone of inhibition at 40 µg/disc (Fusarium oxysporum [15]): 2 mm; inhibition at 20 µg/mL (Benjaminiella poitrasii [27]): 95%; Activity (Hep 3B2 [20]): Toxic; Activity (MCF7 [24]): Toxic
N#Cc1c(N)nc2c(c1-c1ccc(F)cc1)C(=O)CCC2 | 3 mm | 2 mm | 40 µg/disc | 40 µg/disc | 6 mm | 7 mm | 40 µg/disc | 12 mm | – | 9 mm | 4 mm | – | 2 mm | 40 µg/disc | 3 mm | 60 µg/disc | 7 mm | 6 mm | 4 mm | 81% | Activity (Mucor [4]): inactive; Activity (Fusarium oxysporum [14]): inactive; Activity (Fusarium oxysporum [15]): inactive; inhibition at 20 µg/mL (Benjaminiella poitrasii [27]): 95%
